Screening data deposited in PubChem BioAssay by Sanford-Burnham Center for Chemical Genomics.
SUMO1-SIM PPI: modulators of SUMO1 protein-protein interactions, primary screen, biochemical, uHTS. SUMO1 binding to a labelled peptide, TR-FRET, 1 h. inhibition, % at 20 µM. 0.33% of 360,000 active. AID 602429, 2012; in the data active = inhibition above about 37%
LMPTP block: LMPTP phosphatase inhibitors, primary screen, biochemical, fluorescence intensity, uHTS; Low molecular weight phosphotyrosine protein phosphatase (Homo sapiens), P24666; recombinant LMPTP-A, OMFP fluorogenic substrate; inhibition, % at 20 µM; 0.22% of 360,000 active; AID 651560, 2012;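 active = compounds that cut the enzyme signal by at least half of the control window in the single-dose screen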;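 note: plate controls were DMSO wells with enzyme plus substrate for no effect and substrate without enzyme for full effect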
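Test system: LMPTP-A, protein tyrosine phosphatase of low molecular weight; Input: 0.625 nM enzyme; Incubation: 50 min dark incubation at room temperature; Signal: endpoint fluorescence intensity from OMFP dephosphorylation; Read-out basis: % inhibition versus control wells.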
STEP inh: STEP phosphatase inhibitors, primary screen, biochemical, fluorescence intensity, uHTS. Tyrosine-protein phosphatase non-receptor type 5 (Homo sapiens), P54829. recombinant STEP, OMFP fluorogenic substrate. inhibition, % at 20 µM. 0.25% of 360,000 active. AID 588621, 2011;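 active = inhibition at 20 µM, scaled per plate between control wells, above about 37%, limit read from the data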;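 note: 0% = DMSO with enzyme and substrate and 100% = substrate only without enzyme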
Target sequence (P54829 whole entry, looked up): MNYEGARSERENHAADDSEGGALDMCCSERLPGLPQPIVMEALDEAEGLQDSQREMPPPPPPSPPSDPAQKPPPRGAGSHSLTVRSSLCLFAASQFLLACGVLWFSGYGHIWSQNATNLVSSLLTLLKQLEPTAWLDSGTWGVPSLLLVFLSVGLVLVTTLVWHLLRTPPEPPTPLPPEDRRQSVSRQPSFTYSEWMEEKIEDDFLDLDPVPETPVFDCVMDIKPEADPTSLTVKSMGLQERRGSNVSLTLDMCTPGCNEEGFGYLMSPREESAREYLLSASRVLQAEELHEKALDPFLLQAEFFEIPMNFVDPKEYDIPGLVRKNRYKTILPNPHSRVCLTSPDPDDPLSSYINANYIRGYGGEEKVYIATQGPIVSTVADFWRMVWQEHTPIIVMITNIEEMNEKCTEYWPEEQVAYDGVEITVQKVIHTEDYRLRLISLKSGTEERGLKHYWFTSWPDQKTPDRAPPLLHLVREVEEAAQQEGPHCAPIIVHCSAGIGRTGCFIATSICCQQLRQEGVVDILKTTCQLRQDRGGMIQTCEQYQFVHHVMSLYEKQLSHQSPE
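System: isolated STEP enzyme; schedule: 20 min enzyme reaction at room temperature, protected from light; medium: Bis-Tris buffer pH 6.0, 2.5 mM DTT, 0.005% Tween 20; signal: fluorescence, 480/540 nm; dosing: single compound dose of 20 µM, 1% DMSO final; also added: OMFP substrate, 25 µM final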
DNMT1 inh: human DNMT1 methyltransferase inhibitors, primary screen, biochemical, molecular beacon, fluorescence, HinP1I cleavage, uHTS | inhibition (reported as % activation of signal), % at 10 µM | 0.83% of 360,000 active | AID 588458, 2011; in the data active = inhibition above about 50%
Scp-1 inhibitor: Scp-1 phosphatase inhibitors, primary screen, biochemical, colorimetric, uHTS; 0.88% of 340,000 active; Recombinant Scp1, phosphopeptide, malachite green phosphate absorbance; AID 493091, 2011; inhibition, % at 20 µM;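 active = inhibition above about 50% at 20 µM, limit read from the data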;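 note: plate controls were DMSO wells with enzyme for no effect and wells lacking enzyme for full effect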
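Test system: SCP-1 phosphatase catalytic domain, residues 76-261; measured by: colorimetric phosphate reagent with accelerator and stabiliser, absorbance at 630 nm; timing: enzyme reaction 45 min at room temperature, colour 5 min, stabilisation 30 min; also added: Phosphorylated 17-residue peptide substrate; compound dosing: one concentration, 20 µM, with 1.0% DMSO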
Scp1 confirm: Scp-1 phosphatase inhibitors, retest, confirmation, biochemical, colorimetric, single concentration; shares compounds with Scp-1 inhibitor; recombinant SCP-1 catalytic domain, phosphate release, malachite green absorbance; inhibition, % at 20 µM; 61% of 2,500 active;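 note: plate controls were DMSO with enzyme for no effect and buffer wells lacking enzyme for full effect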
MG interference: colorimetric readout interference by compounds, confirmation, artefact control for Scp-1 inhibitor project, biochemical, single concentration. 2,500 tested, under 10 active. shares compounds with Scp-1 inhibitor. AID 540313, 2011. apparent inhibition (interference), % at 20 µM. Colorimetric interference counterscreen, malachite green absorbance 630 nm;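 note: compounds added after enzyme reaction finished so only phosphate colour detection is probed; plate controls were DMSO wells with completed Scp-1 reaction for no effect and substrate wells lacking enzyme for full effect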
Scp1 DSF: Scp-1 binding by thermal shift, confirmation, orthogonal assay for Scp-1 inhibitor project, biophysical, differential scanning fluorimetry | thermal shift relative to vanadate control, % at 40 µM | Recombinant SCP1, Sypro Orange thermal shift Tm | AID 540329, 2011 | shares compounds with Scp-1 inhibitor | 25% of 1,500 active;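 active = substances whose mean melting-temperature shift, as a percentage of the reference inhibitor's shift, reaches about 5.3%, limit read from the data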;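 note: 0% = Tm of DMSO wells and 100% = Tm with sodium orthovanadate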
Starred values were filed as active, the others as inactive; nt = no result shown. The list is not random: actives were taken first. Their share in the collection is about 1.7%.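 Rule for the calls, unless noted: active = inhibition of at least 30% at 20 µM; inactive = the rest.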

SMILES	SUMO1-SIM PPI	LMPTP block	STEP inh	DNMT1 inh	Scp-1 inhibitor	Scp1 confirm	MG interference	Scp1 DSF
COc1ccc(OC)c(NC(=O)CSc2ncnc3sc(C)cc23)c1	27	17	3	24	80*	64*	-12	12*
CC[n+]1c(C)cc2c(sc3ccccc32)c1C	-5	1	-3	0	63*	-19	-15	nt
CC1C=CC=CC=CC=CC=CC=CC=CC(OC2OC(C)C(O)C(N)C2O)CC2OC(O)(CC(O)CC(O)C(O)CCC(O)CC(O)CC(=O)OC(C)C(C)C1O)CC(O)C2C(=O)O (stereo not drawn)	24	2	2	94*	89*	65*	-14	-9
CCC(=O)Nc1cc(C(=O)OCC(=O)c2ccccc2)ccc1C	-3	-1	2	3	0	nt	nt	nt
Cc1cn(C2CCCCO2)c(=O)nc1NO (stereo not drawn)	-1	0	-4	-2	4	nt	nt	nt
O=C(c1nc2ccc(Cl)cn2c1CN1CCCC1)N1CCc2ccccc2C1	8	8	-1	14	52*	36*	-3	5
CC(=O)Nc1ccc(-n2nnnc2SCC(=O)NC2CCCC2)cc1	3	1	-2	-1	-6	nt	nt	nt
CN(CC(=O)Nc1ccccc1Br)C(=O)CNC(=O)c1ccc(Oc2ccccc2)cc1	2	0	0	1	-2	nt	nt	nt
C[C@H](CO)N1C[C@H](C)[C@@H](CN(C)C(=O)Nc2ccccc2)Oc2ccc(NS(=O)(=O)c3cn(C)cn3)cc2C1=O	5	-2	2	12	71*	0	-10	nt
COC(=O)c1ccc(/C=N/NC(=O)c2cccc(F)c2)cc1	-15	-1	8	0	87*	48*	-18	-11
Cc1ccc2[nH]c3c(=O)n(CC(=O)NCc4ccco4)ncc3c2c1	6	6	-1	24	52*	4	-13	nt
C[n+]1cccc(C(=O)N/N=C/c2ccc3c(c2)OCO3)c1	-19	0	1	0	50*	15	-7	nt
COc1ccc(NC(=O)C(c2cc3c(cc2[N+](=O)[O-])OCO3)N(C)c2ccccc2)cc1 (stereo not drawn)	-7	2	0	-13	-8	nt	nt	nt
CCOc1ccc(NC(=O)c2cc3cc4ccc(OC)cc4nc3o2)cc1	1	22	32	47	55*	41*	-10	-7
Cc1ccc([C@@H]2CC=C(C(=O)O)[C@H](c3ccc(C(C)(C)C)cc3)N2S(=O)(=O)c2ccc(C)cc2)cc1	14	3	-2	27	-17	nt	nt	nt
O=C(O)c1ccc(CNc2ccccc2C(=O)O)cc1	8	0	6	39	53*	54*	-4	-9
CC(=O)c1nnn(-c2ccccc2C#N)c1C	-3	-2	-3	1	65*	-2	-8	nt
O=C(c1cccc(S(=O)(=O)N2CCc3ccccc3C2)c1)N1CCN(c2ccc(O)cc2)CC1	0	0	11	0	42	nt	nt	nt
Cc1ccc(CC(=O)N/N=C/c2ccc(OC(=O)c3ccc([N+](=O)[O-])cc3)cc2)cc1	-6	15	3	41	61*	42*	-7	-4
O=S(=O)(Nc1ccc(Cl)cn1)c1cccs1	3	-1	0	0	-5	nt	nt	nt
O=C(COc1ccc2c(-c3ccccc3)cc(=O)oc2c1)NCCCN1CCOCC1	-16	-2	-2	2	-3	nt	nt	nt
